{"source": "paper PMC2951323", "about": "(Nature, 2009)", "molecules": {"B1": {"name": "dnMAML1 (dominant-negative fragment of MAML1, amino acids 13–74) (domain or fragment, human, UniProt Q92585 13-74, looked up)", "chain": "LPRHSAVMERLRRRIELCRRHHSTCEARYEAVSPERLELERQHTFALHQRCIQAKAKRAGKH"}}, "key": {"[1]": {"system": "constitutively activated NOTCH1", "assay": "NOTCH1-dependent dual-luciferase reporter-gene assay", "format": "cell-based", "conditions": "signal normalized to Renilla luciferase control"}, "[2]": {"format": "cell-based"}, "RAMANK–CSL complex": {"molecular_target": "RAMANK–CSL complex (Homo sapiens, UniProt P46531+Q06330)", "assay": "Fluorescence polarization binding of FITC–SAHM peptides to RAMANK–CSL", "in_short": "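FITC-labelled stapled test peptides titrated against recombinant human RAMANK (NOTCH1 aa 1761–2127) pre-complexed with human CSL (aa 9–435). Both proteins were expressed and purified as previously reported. Buffer was 20 mM Tris pH 8.4, 150 mM NaCl, 1 mM EDTA and 1 mM DTT. Polarization was read at λex 485 nm and λem 525 nm. Data are mean ± s.d., n = 3.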"}, "[3]": {"molecular_target": "pre-formed RAMANK–CSL complex (human, UniProt P46531 1761-2127; Q06330 23-449)", "sequence (P46531 1761-2127, chain 1 of 2)": "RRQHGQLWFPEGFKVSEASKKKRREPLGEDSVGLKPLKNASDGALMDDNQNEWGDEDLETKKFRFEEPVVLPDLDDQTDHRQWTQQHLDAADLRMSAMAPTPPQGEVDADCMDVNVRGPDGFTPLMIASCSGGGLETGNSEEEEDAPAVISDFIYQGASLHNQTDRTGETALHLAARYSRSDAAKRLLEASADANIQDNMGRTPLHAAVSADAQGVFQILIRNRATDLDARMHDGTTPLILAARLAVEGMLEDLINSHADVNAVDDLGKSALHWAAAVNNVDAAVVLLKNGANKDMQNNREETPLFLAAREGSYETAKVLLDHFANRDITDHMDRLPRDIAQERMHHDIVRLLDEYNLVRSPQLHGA", "sequence (Q06330 23-449, chain 2 of 2)": "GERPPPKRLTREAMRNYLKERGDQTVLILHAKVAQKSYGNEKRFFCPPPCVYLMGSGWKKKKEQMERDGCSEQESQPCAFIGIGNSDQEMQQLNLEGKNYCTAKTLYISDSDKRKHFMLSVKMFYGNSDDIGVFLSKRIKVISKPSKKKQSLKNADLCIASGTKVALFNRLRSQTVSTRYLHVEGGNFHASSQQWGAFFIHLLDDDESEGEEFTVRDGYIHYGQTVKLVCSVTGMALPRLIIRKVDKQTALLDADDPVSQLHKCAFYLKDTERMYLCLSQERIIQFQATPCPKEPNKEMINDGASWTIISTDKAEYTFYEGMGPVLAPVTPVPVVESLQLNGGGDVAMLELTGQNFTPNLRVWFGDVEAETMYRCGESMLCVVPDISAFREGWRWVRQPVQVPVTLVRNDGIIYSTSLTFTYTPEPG", "assay": "fluorescence polarisation"}}, "note": "Bridge positions count the residues as written; N and C are the ends. Square brackets hold non-standard residues; d marks the D form. Ends that are not written are not given here. Peptide text beside a SMILES is read from it. * marks the point of attachment. FITC = O=C1OC2(c3ccc(O)cc3Oc3cc(O)ccc32)c2ccc(NC(=S)*)cc21; S5 = C=CCCC[C@](C)(N)C(=O)O; βAla = NCCC(=O)O"}
{"molecule": "C[C@H](NC(=O)Cc1cc(F)cc(F)c1)C(=O)N[C@H](C(=O)OC(C)(C)C)c1ccccc1", "note": "[DAPT]", "values": [{"measurement": "repression of luciferase activity", "setting": "[1]", "result": "near complete repression"}]}
{"molecule": "CC[C@H](C)[C@H](NC(=O)[C@H](CCCNC(=N)N)NC(=O)[C@H](CCCNC(=N)N)NC(=O)[C@H](CCCNC(=N)N)NC(=O)[C@H](CC(C)C)NC(=O)[C@H](CCCNC(=N)N)NC(=O)[C@H](CCC(=O)O)NC(=O)CCNC(=S)Nc1ccc2c(c1)C(=O)OC21c2ccc(O)cc2Oc2cc(O)ccc21)C(=O)N[C@@]1(C)CCCC=CCCC[C@@](C)(C(=O)N[C@@H](Cc2c[nH]cn2)C(=O)N[C@@H](Cc2c[nH]cn2)C(=O)N[C@@H](CO)C(=O)N[C@H](C(N)=O)[C@@H](C)O)NC(=O)[C@H](CCCNC(=N)N)NC(=O)[C@H](CS)NC(=O)[C@H](CC(C)C)NC1=O", "note": "[FITC–SAHM1] ({FITC-βAla}-ERLRRRI[S5]LCR[S5]HHST-NH2; staple 8-12; N-terminus assumed)", "values": [{"measurement": "intracellular distribution", "setting": "[2]; FITC-labelled peptide", "result": "distributed throughout the cytoplasm and nucleus"}, {"measurement": "uptake at 4 °C relative to 37 °C", "setting": "[2]; FITC-labelled peptide, 4 °C vs 37 °C", "result": "diminished"}, {"measurement": "cellular uptake (cell penetration)", "setting": "[2]; FITC-labelled peptides, quantitative epifluorescence microscopy", "result": "robust and roughly equivalent cellular uptake"}, {"measurement": "Kd", "setting": "RAMANK–CSL complex", "result": "0.12 ± 0.02", "unit": "µM"}]}
{"molecule": "FITC–MAML1(21–36): FITC-labelled unmodified MAML1(21–36) peptide ({FITC}-ERLRRRIELCRRHHST; UniProt Q92585 21-36, looked up, fragment)", "values": [{"measurement": "binding affinity for RAMANK–CSL compared with FITC–SAHM1 (in words)", "setting": "RAMANK–CSL complex; fluorescence polarization, same buffer", "result": "markedly diminished affinity"}]}
{"molecule": "B1", "values": [{"measurement": "IC50", "setting": "[3]", "result": 3.9, "unit": "µM"}]}
